Reference: ChEMBL document CHEMBL1148129, “Reversal of multidrug resistance by tropane alkaloids from the stems of Erythroxylum rotundifolium” (2002)
≈ marks a conversion by molar mass, not a printed value. Calls of active or inactive are those of the source. The rule behind the calls is not given here.

Columns and labels:
LNCaP = assay: Cytotoxicity against human LNCAP cells; format: functional; details: read-out: ED50 (the source's name)
Col2 = assay: Cytotoxicity against human Col2 cells; format: functional; details: read-out: ED50 (the source's name)
Lu1 = assay: Cytotoxicity against human Lu1 cells; format: functional; details: read-out: ED50 (the source's name)
[1] = Cytotoxicity against human BC1 cells; format: functional; details: read-out: ED50 (the source's name)
ASK = assay: Cytotoxicity against human ASK cells at 20 ug/mL; format: functional, cell-based
[2] = Cytotoxicity against human KBV1 cells in absence of vinblastine; format: functional; details: KB-V1, read-out: ED50 (the source's name)
How it was run: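 Multidrug-resistant oral epidermoid carcinoma KB-V1 cells were incubated with test compound alone, with no vinblastine added. Cytotoxicity is reported as ED50 in µg/mL.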

[3] = Cytotoxicity against human KBV1 cells in presence of vinblastine; format: functional; details: KB-V1, read-out: ED50 (the source's name)
How it was run: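 Multidrug-resistant oral epidermoid carcinoma KB-V1 cells were incubated with test compound in the presence of vinblastine at 1.0 µg/mL. Cytotoxicity is reported as ED50 in µg/mL.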

KB = assay: Cytotoxicity against human KB cells; format: functional; details: read-out: ED50 (the source's name)
How it was run: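 Parental (drug-sensitive) KB oral epidermoid carcinoma cells were exposed to test compound without vinblastine. Cytotoxicity is reported as ED50 in µg/mL.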

Row | SMILES | EC50 (LNCaP) | EC50 (Col2) | EC50 (Lu1) | EC50 [1] | Activity (ASK) | EC50 [2] | EC50 [3] | EC50 (KB)
1 | COc1cc(/C=C/C(=O)O[C@H]2C[C@H]3C[C@H](OC(=O)c4ccccc4)[C@@H](C2)N3C)cc(OC)c1OC | 10 µg/mL (≈ 20.8 µM) | 5.1 µg/mL (≈ 10.6 µM) | > 20 µg/mL | 15.3 µg/mL (≈ 31.8 µM) | inactive | 3.6 µg/mL (≈ 7.48 µM) | 0.2 µg/mL | 10.3 µg/mL (≈ 21.4 µM)
2 | COc1cc(/C=C/C(=O)O[C@@H]2C[C@@H]3[C@@H](OC(=O)c4ccccc4)[C@@H](O)[C@H](C2)N3C)cc(OC)c1OC | 6.7 µg/mL (≈ 13.5 µM) | > 20 µg/mL | > 20 µg/mL | > 20 µg/mL | inactive | 2.6 µg/mL (≈ 5.23 µM) | 0.3 µg/mL | > 20 µg/mL
3 | CN1C2C[C@H](O)CC1[C@@H](OC(=O)c1ccccc1)C2 (some centres not stated) |  |  | > 20 µg/mL | > 20 µg/mL |  | > 20 µg/mL | > 20 µg/mL | > 20 µg/mL
4 | COc1cc(/C=C/C(=O)O[C@@H]2C[C@@H]3[C@@H](OC(=O)c4cc(OC)c(OC)c(OC)c4)[C@@H](O)[C@H](C2)N3C)cc(OC)c1OC | 15 µg/mL (≈ 25.5 µM) | 10.4 µg/mL (≈ 17.7 µM) | 14.6 µg/mL (≈ 24.8 µM) | 6.1 µg/mL (≈ 10.4 µM) | inactive | 20 µg/mL (≈ 34 µM) | 6.6 µg/mL | 12.6 µg/mL (≈ 21.4 µM)
5 | COc1cc(/C=C/C(=O)O[C@@H]2C[C@@H]3[C@@H](OC(=O)c4ccccc4)[C@@H](OC(C)=O)[C@H](C2)N3C)cc(OC)c1OC | 14.9 µg/mL (≈ 27.6 µM) | > 20 µg/mL | > 20 µg/mL | 14.6 µg/mL (≈ 27.1 µM) | inactive | 13.2 µg/mL (≈ 24.5 µM) | 1.1 µg/mL | 14.8 µg/mL (≈ 27.4 µM)
6 | COc1cc(/C=C\C(=O)O[C@H]2C[C@H]3C[C@H](OC(=O)c4ccccc4)[C@@H](C2)N3C)cc(OC)c1OC |  |  | > 20 µg/mL | > 20 µg/mL |  | 3.5 µg/mL (≈ 7.27 µM) | 0.3 µg/mL | > 20 µg/mL
